Results reported in PMC3756293 (Translational Psychiatry, 2013).
“Also recorded” adds a separate entry of the source. Read-outs that look alike come from different tables or passages of the source.

What was measured:
[1] = Preclinical tissue distribution, liver relative to plasma; format: in vivo; conditions: monkeys; data on file
[2] = daily doses up to 100 mg, healthy volunteers and elderly subjects; cited from earlier work
[3] = biological target: T1, 11-beta-hydroxysteroid dehydrogenase type 1 (HSD-1) (Homo sapiens, UniProt P28845); conditions: cited from earlier work
[4] = Plasma pharmacokinetics of ABT-384 and metabolites after five daily doses; format: in vivo, human
[5] = biological target: T1, 11-beta-hydroxysteroid dehydrogenase type 1 (HSD-1); assay: Peripheral HSD-1 inhibition: 1-; format: in vivo
Procedure, shortened: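 Plasma was sampled hourly during two 8 h D4 cortisol infusions on Days 5–6, after 5 days of once-daily dosing. Inhibition = 1 − (plasma D3 cortisol/plasma D4 cortisol), where 1 approximates the steady-state ratio seen in untreated control subjects. Values are given per time point across both infusions (16 time points).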

[6] = Preclinical tissue distribution, liver relative to plasma; format: in vivo; conditions: rats; data on file
[7] = biological target: T1, 11-beta-hydroxysteroid dehydrogenase type 1 (HSD-1); format: in vivo
Procedure, shortened: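 During primed continuous D4 cortisol infusions after five daily doses, plasma was collected hourly. Labeled cortisol and cortisone were measured by mass spectrometry, and the plasma D3 cortisol/D3 cortisone ratio served as a measure of total-body HSD-1 activity.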

[8] = Safety and tolerability in the clinical study; format: in vivo, human
Procedure, shortened: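 This open-label, single-site multiple-dose study ran 1–50 mg QD for 5 days. Subjects were confined from Day −1 until at least 48 h after CSF catheter removal, and adverse events were recorded until 30 days after the last dose.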

[9] = biological target: HSD-1 (Homo sapiens, UniProt P28845); assay: HSD-1 binding and dissociation kinetics in vitro; conditions: data on file
[10] = 1 mg ABT-384 QD for 7 days; cited from earlier work
[11] = CSF pharmacokinetics of ABT-384 and acid metabolite after five daily doses; format: in vivo, human; conditions: for CSF levels as percent of the free plasma levels / CSF levels as percent of the total plasma levels: 1-50 mg QD for 5 days; for CSF/free plasma exposure ratio: across the dose range tested (1-50 mg QD)
Procedure, shortened: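 Two subjects received 50 mg QD for 5 days. CSF was drawn by catheter before dosing, every 30 min for 8 h, and at 9, 12, 16 and 24 h. Other subjects were sampled hourly during the D4 cortisol infusions plus set post-dose times. Parent and acid metabolite were measured by validated HPLC–MS with D6 stable-label internal standards, injected directly without online solid-phase extraction.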

[12] = biological target: T1, 11-beta-hydroxysteroid dehydrogenase type 1 (HSD-1); format: in vivo; remark: listed apart in the source
[13] = biological target: T1, 11-beta-hydroxysteroid dehydrogenase type 1 (HSD-1); format: in vivo; conditions: regimens of 1-50 mg ABT-384 QD for 5 days, spot urine
[14] = 1-50 mg ABT-384 QD for 5 days, healthy men

T1 sequence (P28845 whole entry): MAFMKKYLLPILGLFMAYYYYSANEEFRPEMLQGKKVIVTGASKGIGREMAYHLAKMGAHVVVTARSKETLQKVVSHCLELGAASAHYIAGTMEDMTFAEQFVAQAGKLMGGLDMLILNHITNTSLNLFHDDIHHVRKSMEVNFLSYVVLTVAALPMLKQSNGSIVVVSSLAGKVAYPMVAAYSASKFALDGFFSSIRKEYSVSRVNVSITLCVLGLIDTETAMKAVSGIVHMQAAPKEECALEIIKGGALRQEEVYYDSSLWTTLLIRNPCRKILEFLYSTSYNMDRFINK
Sequence of HSD-1 (P28845 whole entry): as above

For CC(C)(C(=O)NC1C2CC3CC1CC(C(N)=O)(C3)C2)N1CCN(c2ccc(C(F)(F)F)cn2)CC1 (centres unmarked) [ABT-384], the “distribution to the liver relative to the plasma” value [1] is listed as “preferentially distributes to the liver”, the tolerability [2] is listed as “generally well tolerated” and the “decrease of ratio of urine cortisol metabolites to cortisone metabolite” value ([3]; 1-100 mg ABT-384 QD for 7 days, 24-h urine collection) is listed as 87–97%. The “hepatic HSD-1 inhibition” value ([3]; regimens from 1 mg daily (1 mg QD for 7 days)) was “fully inhibited hepatic HSD-1; also recorded: full hepatic HSD-1 inhibition for 24 h”, the “time to peak levels in the plasma” value ([4]; after last dose on Day 5, 1-50 mg QD) was 1.5 to 3 h and the “plasma Cmax at which full peripheral HSD-1 inhibition was observed” value ([4]; man) was about 2 ng/mL. For the same molecule, the “peripheral HSD-1 inhibition” value ([5]; 1 mg regimen, at 40 h after the last dose) was about 86%, the “peripheral HSD-1 inhibition” value ([5]; 1 mg regimen, each of eight time points up to 8 h after the last dose) was about 90% and the “peripheral HSD-1 inhibition” value ([5]; 2, 10 and 50 mg QD, each of 16 time points up to 40 h after the last dose) was 91–93%. The “distribution to the liver relative to the plasma” value [6] was “preferentially distributes to the liver”, the “peripheral HSD-1 inhibition” value ([7]; 1 mg QD, each hour from 33 to 40 h after the last dose) was 81–87% and the “peripheral HSD-1 inhibition” value ([7]; ABT-384 1 mg daily, five daily doses, up to 40 h after last dose) was at least 81%. For the same molecule, the “peripheral HSD-1 inhibition” value ([7]; ABT-384 regimens ⩾2 mg daily, five daily doses, up to 40 h after last dose) was at least 88%, the “HSD-1 inhibition predicted from plasma Cmax” value ([7]; plasma Cmax ~2 ng ml^−1, assuming reversible inhibition, in the absence of preferential tissue distribution) was about 60% and the “adrenocorticotropic hormone or cortisol values above normal” value [8, 14] was “No subject showed adrenocorticotropic hormone or cortisol values above normal”. For the same molecule, the “changes of clinical laboratory tests, vital signs or electrocardiography parameters” value [8, 14] was “No clinically significant changes”, the “deaths, serious adverse events, discontinuations due to adverse events” value [8, 14] was “No deaths, other serious adverse events or discontinuations due to adverse events occurred” and the tolerability ([8]; regimens of 1-50 mg ABT-384 QD for 5 days) was “well tolerated”. For the same molecule, the “binding to and dissociation from HSD-1” value [9] was “rapid binding to, and very slow dissociation from; also recorded: rapid binding, slow dissociation kinetics”, the “mean plasma Cmax” value [10] was 9.41 ng/mL and the “CSF levels as percent of the free plasma levels” value [11] was 10–50%. The “CSF levels as percent of the total plasma levels” value [11] was 0.3–1%, the “CSF/free plasma exposure ratio” value [11] was “less than 0.5” and the “time to peak levels in the CSF” value ([11]; after last dose on Day 5) was 2.5 to 5 h. The “CNS HSD-1 inhibition (CNS formation of D3 cortisol)” value ([12]; 1 mg ABT-384 QD for 5 days) was “partial but substantial CNS HSD-1 inhibition; also recorded: Reduced CNS D3 cortisol formation”, the “intrinsic CSF D3 cortisol compared with the level attained in the absence of study drug” value ([12]; 1 mg regimen, hours 4-8 of each D4 cortisol infusion) was “approximately two- to three-fold lower” and the “CNS HSD-1 inhibition (CNS formation of D3 cortisol)” value ([12]; 2-50 mg ABT-384 QD for 5 days, through 40 h after the last dose) was “full CNS HSD-1 inhibition; also recorded: essentially complete CNS HSD-1 inhibition; also recorded: Complete blockade of D3 cortisol formation in the CNS”. The “minimum daily dose to achieve full CNS HSD-1 inhibition” value ([12]; QD dosing) was at most 2 mg and the “hepatic HSD-1 inhibition” value [13] was “full hepatic HSD-1 inhibition”.
For O=C(O)C(O)(c1cccs1)c1cccs1 [Acid Metabolite], the “mean acid metabolite/parent AUC0-24 ratio in plasma” value ([4]; plasma) was under 20%, the “mean acid metabolite/parent Cmax ratio in plasma” value ([4]; plasma) was under 10% and the “mean metabolite/parent Cmax ratio” value ([4]; plasma, 1-50 mg QD for 5 days) was 6–9%. The “mean plasma Cmax” value [10] was 0.31 ng/mL, the “CSF levels as percent of the free plasma levels” value [11] was 110–150% and the “CSF levels as percent of the total plasma levels” value [11] was 3–4%. The “mean acid metabolite/parent AUC0-24 ratio in CSF” value ([11]; CSF) was 70–90%, the “mean acid metabolite/parent Cmax ratio in CSF” value ([11]; CSF) was about 40% and the “CSF/free plasma exposure ratio” value [11] was “greater than 1”.
